CAL PDZ FP-1 – CAL PDZ (human) peptide binding inhibition; Q9HD26; purified CAL PDZ, TMR-peptide fluorescence polarization, 1 h; inhibition, % at 24.9 µM; 300,000 tested, 0.92% active; AID 602252;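 active means mean inhibition of at least 30% with at least half of replicates also reaching 30%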;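 further: 0% = DMSO neutral control and 100% = excess unlabeled competitor peptide PRC23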
CAL PDZ FP-2 – inhibitors of human CAL PDZ peptide binding | Q9HD26 | purified CAL PDZ, TMR-peptide fluorescence polarization, 1 h | inhibition, % at 20 µM | 330,000 tested, 0.02% active;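 active means highest replicate inhibition of at least 40%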;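 further: plate controls were DMSO neutral control wells for no effect and unlabeled competitor peptide control wells for full effect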
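System: tagged CAL PDZ domain. Schedule: 1 h room-temperature incubation prior to read. Signal: fluorescence polarization (mP). Measure: percent inhibition from loss of millipolarization.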
ARNT-TACC3 inh – disruptors of human ARNT/TACC3 interaction. Q9Y6A5. AlphaScreen His-ARNT PAS-B/GST-TACC3 binding, luminescence; TACC3 fragment carries E629A point mutation. inhibition, % at 9.99 µM. 390,000 tested, 0.66% active;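 active means mean inhibition of replicates at least 50% and at least half of replicates each reaching 50%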;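 further: 0% = complete ARNT plus TACC3 wells and 100% = ARNT alone without TACC3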
CaV13 FRET inh – Disruptors of the CACNA1D IQ motif to Ca2+-dependent inactivation inhibitor domain association, primary screening, Förster resonance energy transfer in intact living …. inhibition, % at 12.3 µM. HEK cells, CFP/YFP FRET ICDI-IQ, plate reader, 10 min; percent FRET-ratio fall versus neutral wells. AID 743397. 340,000 tested, 0.098% active;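 active means mean replicate inhibition of at least 30% and at least 1% of replicates passing that level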;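 further: 0% = median of the neutral control wells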
* = called active by the depositor; x = not tested or not shown. Most compounds without a hit are left out; they make up all but 1.2% or so of the library.

SMILES	CAL PDZ FP-1	CAL PDZ FP-2	ARNT-TACC3 inh	CaV13 FRET inh
Cc1nonc1NC(=O)CSc1nnc(-c2ccoc2C)n1CC(C)C	176.5*	x	-7.3	-3.4
O=C(CCc1c[nH]c2ccccc12)OCC(=O)c1ccccc1	x	x	x	36.3*
Cc1cc(C(=O)COC(=O)c2ccc(Cl)c(S(N)(=O)=O)c2)c(C)n1C1CC1	40.6*	-1.0	5.1	-2.1
COc1ccc(OCC(=O)NCCNC(=O)c2ccccn2)cc1	-3.4	-0.1	-16.7	-2.9
COc1cccc(C(=O)NC2CCCc3ccccc32)c1 (stereo not drawn)	-3.6	2.1	-3.5	-20.3
COCc1nnc(NS(=O)(=O)c2c(C)cc(C)cc2C)s1	34.8*	x	-29.8	-4.4
CCC(=O)N1CCc2cc(Br)cc(S(=O)(=O)N3CCCCCC3)c21	-2.8	-1.5	1.3	-4.0
C[C@@H]1CN([C@H](C)CO)C(=O)Cc2cc(NC(=O)Cc3ccccc3)ccc2O[C@H]1CN(C)C(=O)Nc1ccc(F)cc1	x	x	3.2	x
O=C(NCc1ccc(Cl)cc1)c1ccc(CNc2c(N3CCOCC3)c(=O)c2=O)cc1	69.4*	-1.0	-5.2	-15.9
O=C(Nc1nc(-c2ccccn2)cs1)c1ccc2c(c1)OCCO2	-8.4	-2.6	49.7*	-6.2
Cc1oc(-c2ccc(F)cc2)nc1CN(Cc1ccccn1)CC1CCCO1 (stereo not drawn)	2.3	0.4	49.8*	2.9
O=C(NC1CCCCC1)N[C@@H]1CC[C@@H](CCNS(=O)(=O)c2ccc(Cl)cc2)O[C@H]1CO	x	x	-2.7	x
CC1CC1C(=O)Nc1nc(-c2ccccn2)cs1 (stereo not drawn)	12.0	-1.0	61.7*	x
COC(=O)C[C@@H]1C[C@@H]2c3cc(NC(=O)C4CCC4)ccc3O[C@@H]2[C@H](CO)O1	x	x	-2.8	x
O=C(Nc1ccc(F)cc1F)c1ccc(S(=O)(=O)NCc2ccco2)cc1	47.7*	-0.8	-2.4	-1.5
CC(C)CNC(=O)CC1Nc2ccccc2NC1=O (stereo not drawn)	95.4*	x	-0.1	x
N/C(=N\OS(=O)(=O)c1ccccc1)c1ccccn1	0.3	0.4	65.3*	-7.0
C[C@@H](O)C#Cc1cnc2c(c1)C(=O)N([C@@H](C)CO)C[C@H](C)[C@H](CN(C)Cc1cccc(F)c1)O2	x	x	3.2	x
Nc1nc2nn(-c3ccccc3)nc2c(=O)[nH]1	-5.3	-1.3	-1.2	-16.7
Cc1noc(C)c1NC(=O)N1C[C@@H](O)COC[C@@H]2O[C@H](CC(=O)N3CCc4ccccc4C3)CC[C@H]21	x	x	23.6	x
O=C(CSc1cccc2cccnc12)OCC(=O)c1ccc(Br)cc1	-3.2	-1.0	9.7	x
O=C(O)/C=C/C(=O)Nc1ccc(O)cc1	-1.8	0.8	54.2*	-4.4
COc1cc(OC)c(C(=O)OCC(=O)Nc2nnc(-c3ccccc3)o2)cc1OC	1.9	0.6	85.0*	-14.8
CCOc1ccc2cc(S(=O)(=O)N3CCCCC3)ccc2c1	60.3*	-0.1	-3.7	-3.7
COc1ccc(CCNC(=O)CCCn2c(=O)[nH]c3cc(OC)c(OC)cc3c2=O)cc1OC	-1.2	-1.6	-6.3	-3.6
SMILES	CAL PDZ FP-1	CAL PDZ FP-2	ARNT-TACC3 inh	CaV13 FRET inh
COc1ccc(S(=O)(=O)N(C)C[C@H]2OCCCC[C@H](C)Oc3ccc(NS(=O)(=O)c4cn(C)cn4)cc3C(=O)N([C@H](C)CO)C[C@@H]2C)cc1	x	x	4.8	x
C[C@@H]1CN([C@H](C)CO)C(=O)c2cccc(NS(=O)(=O)c3ccccc3)c2O[C@H]1CN(C)Cc1ccc(Oc2ccccc2)cc1	x	x	5.3	x
O=C(NCCCN1CCCC1=O)c1cc2nc(-c3ccco3)cc(C(F)(F)F)n2n1	57.7*	0.4	0.6	-2.5
CC(C)Sc1nnc(SCC(=O)NCCCN2CCCC2=O)s1	44.1*	0.0	-3.8	-4.6
CCCNC(=O)N(C)C[C@@H]1Oc2ncc(C3=CCCC3)cc2C(=O)N([C@@H](C)CO)C[C@@H]1C	x	x	2.6	x
CCCN1C[C@H](C)[C@H](OC)CN(C)C(=O)c2ccc(NC(=O)Nc3ccccc3F)cc2OC[C@@H]1C	x	x	-2.7	x
COc1ccc(C)cc1-n1c(SCC(=O)Nc2cc(C)on2)nc2sc(C)c(C)c2c1=O	80.6*	x	-11.6	-4.3
C[C@@H]1CCCCO[C@@H](CN(C)Cc2ccc(C(=O)O)cc2)[C@H](C)CN([C@@H](C)CO)C(=O)c2cc(NC(=O)CCCN(C)C)ccc2O1	x	x	-8.1	x

From PubChem BioAssay
